# Source: ChEMBL document CHEMBL3259621, “Novel merosesquiterpene exerts a potent antitumor activity against breast cancer cells in vitro and in vivo” (Eur J Med Chem, 2014)
# Activity calls are given as the source filed them. The calls are words filed in the database; no cut-off is given here.
# How the values were obtained:
# MCF7 [1] = experiment: Induction of apoptosis in human MCF7 cells assessed as increase in total p53 expression level at 2 uM after 4 to 24 hrs by Western blotting analysis relative to control; type: functional, cell-based
# Procedure, shortened: (§1)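 MCF-7 seeded at 5 × 10⁴/cm² and exposed at 24 h to 2 µM compound for 0, 4, 8, 16 and 24 h. Lysates separated on 12% SDS gels, transferred to nitrocellulose, blocked in 5% milk. Primary antibodies applied overnight at 4 °C, then secondary 1 h at room temperature. Detection by ECL chemiluminescence with β-actin as loading reference.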
# MCF7 [2] = experiment: Cytotoxicity against human MCF7 cells assessed as reduction in cell viability after 3 days by SRB assay; type: functional, cell-based
# Procedure, shortened: (§2)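 MCF-7 seeded at high density (5 × 10⁴/cm²) and treated at 24 h with compound for 3 days, with or without 20 mM NAC. Viable cells quantified by sulforhodamine B staining, OD 492 nm. Viability reduction expressed versus untreated controls.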
# MCF7 [3] = experiment: Induction of apoptosis in human MCF7 cells assessed as reduction in c-myc expression at 2 uM after 24 hrs by Western blotting analysis relative to control; type: functional; set-up: scale not given: the % may be the effect or the level left; procedure, shortened: as §1
# [4] = Therapeutic index, ratio of IC50 for human MCF10A cells to IC50 for human MCF7 cells; type: cell-based, MCF-10A; details: MCF10A cells versus MCF7 cells, read-out: Ratio IC50
# MCF7 [5] = experiment: Cell cycle arrest in human MCF7 cells assessed as accumulation at […] phase at 3 uM after 48 hrs by propidium iodide/RNAse staining-based FACS analysis (reference value: 8.02 %); type: functional
# MCF7 [6] = experiment: Induction of apoptosis in human MCF7 cells assessed as reduction in total pRb protein expression at 2 uM after 16 hrs by Western blotting analysis relative to control; type: functional; set-up: scale not given: the % may be the effect or the level left
# Procedure, shortened: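 MCF-7 seeded at 5 × 10⁴ cells/cm², exposed after 24 h to 2 µM for 0, 4, 8, 16 and 24 h. Lysed in SDS sample buffer, run on 12% acrylamide gels, transferred to nitrocellulose and blocked with 5% milk. Primary antibodies overnight at 4 °C (total or phospho-pRb, β-actin), secondary 1 h at room temperature, ECL chemiluminescence detection.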
# [7] = Therapeutic index, ratio of IC50 for human CCD-18Co cells to IC50 for human SW480 cells; type: cell-based; details: CCD-18Co cells versus SW480 cells, read-out: Ratio IC50
# A549 = experiment: Cytotoxicity against human A549 cells after 3 days by SRB assay; type: functional, cell-based; details: A549, 72 h
# Procedure, shortened: (§3)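 Cells seeded in quadruplicate at 5 × 10³ cells/cm². Compound added at 24 h over increasing concentrations for 3 days. Cells fixed with cold 10% TCA, stained with 0.4% sulforhodamine B in 1% acetic acid, dye solubilized in 10 mM Tris pH 10.5, OD read at 492 nm. IC50 taken by linear interpolation of the semi-log dose-response curve. DMSO below 0.1% final.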
# [8] = Therapeutic index, ratio of IC50 for human MCF10A cells to IC50 for human MDA-MB-231 cells; type: cell-based, MCF-10A; details: MCF10A cells versus MDA-MB-231 cells, read-out: Ratio IC50
# MCF7 [9] = experiment: Cell cycle arrest in human MCF7 cells assessed as accumulation at S phase at 2 uM after 24 hrs by propidium iodide/RNAse staining-based FACS analysis (reference value: 49.46 %); type: functional
# MCF7 [10] = experiment: Induction of apoptosis in human MCF7 cells assessed as apoptotic cells at 3 uM after 48 hrs by annexin V staining-based flow cytometry (reference value: 3.44 %); type: functional
# MCF7 [11] = experiment: Cell cycle arrest in human MCF7 cells assessed as accumulation at […] phase at 2 uM after 48 hrs by propidium iodide/RNAse staining-based FACS analysis (reference value: 8.02 %); type: functional
# MCF7 [12] = experiment: Induction of apoptosis in human MCF7 cells assessed as early apoptotic cells at 2 uM after 48 hrs by annexin V staining-based flow cytometry (reference value: 0.205 %); type: functional
# [13] = Therapeutic index, ratio of IC50 for human MCF10A cells to IC50 for human T47D cells; type: cell-based, MCF-10A; details: MCF10A cells versus T47D cells, read-out: Ratio IC50
# MCF7 [14] = experiment: Induction of apoptosis in human MCF7 cells assessed as reduction in cyclin D1 protein expression at 2 uM after 4 hrs by Western blotting analysis relative to control; type: functional; set-up: scale not given: the % may be the effect or the level left; procedure, shortened: as §1
# [15] = molecular target: T1, Mitogen-activated protein kinase; ERK1/ERK2 (Homo sapiens) (UniProt P27361+P28482); experiment: Increase of p44/42 MAPK phosphorylation in human MCF7 cells at 2 uM after 4 to 24 hrs by Western blotting analysis relative to control; type: cell-based; procedure, shortened: as §1
# MCF7 [16] = experiment: Induction of apoptosis in human MCF7 cells assessed as increase in p27 expression at 2 uM after 4 to 24 hrs by Western blotting analysis relative to control; type: functional, cell-based; procedure, shortened: as §1
# T47D = experiment: Cytotoxicity against human T47D cells after 3 days by SRB assay; type: functional, cell-based; details: 72 h
# Procedure, shortened: (§4)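 Cells seeded at 5 × 10³ cells/cm² in quadruplicate and, after 24 h, treated with increasing concentrations for 3 days. Compounds diluted from DMSO stock, final DMSO <0.1% v/v. Cells were fixed with cold 10% TCA, stained with 0.4% sulforhodamine B in 1% acetic acid, and dye solubilised in 10 mM Tris-base pH 10.5. OD read at 492 nm. IC50 obtained by linear interpolation on a semi-log dose-response curve.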
# MCF7 [17] = experiment: Induction of apoptosis in human MCF7 cells assessed as reduction in cyclin B1 protein expression at 2 uM after 16 hrs by Western blotting analysis; type: functional; set-up: scale not given: the % may be the effect or the level left; procedure, shortened: as §1
# MCF7 [18] = experiment: Cytotoxicity against human MCF7 cells assessed as reduction in cell viability at 2 uM after 3 days by SRB assay relative to control; type: functional; procedure, shortened: as §2
# [19] = Cytotoxicity against human MCF10A cells after 3 days by SRB assay; type: cell-based; details: MCF-10A, 72 h; procedure, shortened: as §4
# MCF7 [20] = experiment: Induction of apoptosis in human MCF7 cells assessed as reduction in cyclin B1 protein expression at 2 uM by Western blotting analysis; type: functional, cell-based; procedure, shortened: as §1
# MCF7 [21] = experiment: Induction of apoptosis in human MCF7 cells assessed as apoptotic cells at 1 uM after 48 hrs by annexin V staining-based flow cytometry (reference value: 3.44 %); type: functional
# Mus musculus = experiment: Toxicity in C57BL/6 mouse allografted with mouse E0771 cells assessed as hair loss at 5 to 15 mg/kg, po; type: organism-based; set-up: dose 5-15 mg/kg, route oral; details: in vivo
# Procedure, shortened: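 C57BL/6 mice (10 per group) injected subcutaneously in the right side with 1 × 10⁶ E0771 cells. At day 9, with tumours at 75 mm³, mice were randomised to oral vehicle (1% methylcellulose) or 5, 10 or 15 mg/kg on six occasions. Animals were monitored to day 42 for survival and for signs of toxicity such as hair loss or diarrhoea.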
# [22] = Cytotoxicity against human CCD-18Co cells after 3 days by SRB assay; type: cell-based; details: 72 h; procedure, shortened: as §4
# MCF7 [23] = experiment: Cell cycle arrest in human MCF7 cells assessed as accumulation at […] phase after 48 hrs by propidium iodide/RNAse staining-based FACS analysis; type: functional
# MCF7 [24] = experiment: Cytotoxicity against human MCF7 cells after 3 days by SRB assay; type: functional, cell-based; details: MCF7, 72 h; procedure, shortened: as §3
# MDA-MB-231 = experiment: Cytotoxicity against human MDA-MB-231 cells after 3 days by SRB assay; type: functional, cell-based; details: MDA-MB-231, 72 h; procedure, shortened: as §4
# [25] = molecular target: T1, Mitogen-activated protein kinase; ERK1/ERK2 (Homo sapiens); experiment: Increase of p44/42 MAPK phosphorylation in human MCF7 cells at 2 uM up to 4 hrs by Western blotting analysis relative to control; type: cell-based; procedure, shortened: as §1
# T1 sequence (P27361 whole entry, looked up): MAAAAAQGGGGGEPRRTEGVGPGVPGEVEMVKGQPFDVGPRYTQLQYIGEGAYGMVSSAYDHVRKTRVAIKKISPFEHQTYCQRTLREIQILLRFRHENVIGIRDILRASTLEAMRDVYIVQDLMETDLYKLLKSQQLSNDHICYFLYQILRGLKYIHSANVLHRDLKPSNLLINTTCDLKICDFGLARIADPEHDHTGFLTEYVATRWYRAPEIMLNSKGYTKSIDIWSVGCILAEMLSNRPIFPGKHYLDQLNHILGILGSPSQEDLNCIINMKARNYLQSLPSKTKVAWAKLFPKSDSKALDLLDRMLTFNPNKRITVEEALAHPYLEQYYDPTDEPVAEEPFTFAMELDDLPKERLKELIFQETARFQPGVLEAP
# T1 sequence (P28482 whole entry, looked up): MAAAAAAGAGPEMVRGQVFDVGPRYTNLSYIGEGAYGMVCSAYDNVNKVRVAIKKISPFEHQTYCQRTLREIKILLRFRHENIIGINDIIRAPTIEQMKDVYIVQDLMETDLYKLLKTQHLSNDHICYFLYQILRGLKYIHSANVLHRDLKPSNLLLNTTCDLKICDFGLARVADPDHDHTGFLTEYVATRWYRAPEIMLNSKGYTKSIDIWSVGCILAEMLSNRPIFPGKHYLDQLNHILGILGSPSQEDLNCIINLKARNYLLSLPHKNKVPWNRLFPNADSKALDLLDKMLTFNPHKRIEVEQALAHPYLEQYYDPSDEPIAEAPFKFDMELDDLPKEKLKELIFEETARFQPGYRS
structure (smiles),measurement,setting,value
C=C1CC[C@@H]2[C@](C)(CCC[C@]2(C)C(=O)OC)[C@H]1Cc1c(C)ccc2c1C(=O)C=CC2=O,Activity,MCF7 [1],Active
same,Activity,MCF7 [2],Dose-dependent effect
same,Activity,MCF7 [3],80%
same,selectivity ratio,[4],9
same,Activity,MCF7 [5],39.91%
same,Activity,MCF7 [6],90%
same,selectivity ratio,[7],0.36
same,IC50,A549,1380 nM
same,selectivity ratio,[8],6.85
same,Activity,MCF7 [9],29.15%
same,Activity,MCF7 [10],57.8%
same,Activity,MCF7 [11],31.09%
same,Activity,MCF7 [12],12.5%
same,selectivity ratio,[13],5
same,Activity,MCF7 [14],80%
same,Activity,[15],Active
same,Activity,MCF7 [16],Active
same,IC50,T47D,630 nM
same,Activity,MCF7 [17],6%
same,viability,MCF7 [18],46.09%
same,IC50,[19],3.15 µM
same,Activity,MCF7 [20],Active
same,Activity,MCF7 [21],11.07%
same,Activity,Mus musculus,Non-toxic
same,IC50,[22],330 nM
same,Activity,MCF7 [23],Dose-dependent effect
same,IC50,MCF7 [24],350 nM
same,IC50,MDA-MB-231,460 nM
same,Activity,[25],Active
